Measurements from ChEMBL document CHEMBL3286263, “Bazedoxifene-scaffold-based mimetics of solomonsterols A and B as novel pregnane X receptor antagonists” (J Med Chem, 2014).
Activity calls are given as the source filed them. No cut-off for these calls is given here.

How the values were obtained:
HepG2 [1] = assay: Cytotoxicity against human HepG2 cells transfected with pSG5-PXR/pSG5-RXR/pCMV-beta-galactosidase/p(CYP3A4)-TK-Luc at 50 uM; type: ADME, cell-based; conditions: hepg2, 50 µM
Summary of the method: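 Transfected HepG2 cells given rifaximin 10 µM plus compound at 50 µM for 18 h; cytotoxicity judged by morphological analysis.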

[2] = biological target: T1, Nuclear receptor subfamily 1 group I member 2 (Homo sapiens, UniProt O75469); assay: Antagonist activity at human PXR transfected in human HepG2 cells co-transfected with pSG5-RXR/pCMV-beta-galactosidase/p(CYP3A4)-TK-Luc assessed as inhibition of rifaximin-induced transactivation at 50 uM after 18 hrs by luciferase reporter gene assay; type: cell-based; conditions: hepg2, 18 h
T1 sequence (O75469 whole entry): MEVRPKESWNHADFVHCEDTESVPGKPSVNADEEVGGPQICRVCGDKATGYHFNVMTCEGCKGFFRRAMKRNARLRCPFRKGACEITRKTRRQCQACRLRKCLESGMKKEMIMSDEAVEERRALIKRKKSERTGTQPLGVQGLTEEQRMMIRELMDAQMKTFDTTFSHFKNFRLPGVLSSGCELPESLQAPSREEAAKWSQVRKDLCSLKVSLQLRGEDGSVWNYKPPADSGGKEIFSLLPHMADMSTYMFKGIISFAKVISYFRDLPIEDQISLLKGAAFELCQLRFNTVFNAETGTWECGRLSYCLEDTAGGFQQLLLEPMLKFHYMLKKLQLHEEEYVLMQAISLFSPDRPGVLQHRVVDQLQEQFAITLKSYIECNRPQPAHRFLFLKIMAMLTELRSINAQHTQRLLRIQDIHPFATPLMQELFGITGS
Summary of the method: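 HepG2 transiently transfected with hPXR, RXR, β-galactosidase and PXRE-luciferase vectors; 24 h later exposed 18 h to rifaximin 10 µM plus compound at 50 µM. Luciferase in lysate measured and divided by β-galactosidase activity to correct for transfection efficiency.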

[3] = biological target: T1, Nuclear receptor subfamily 1 group I member 2; assay: Antagonist activity at human PXR transfected in African green monkey CV1 cells assessed as inhibition of SR12813-induced transactivation after 24 hrs by luciferase reporter gene assay; type: cell-based, CV-1
[4] = biological target: T1, Nuclear receptor subfamily 1 group I member 2; assay: Agonist activity at human PXR transfected in human HepG2 cells co-transfected with pSG5-RXR/pCMV-beta-galactosidase/p(CYP3A4)-TK-Luc at 10 uM after 18 hrs by luciferase reporter gene assay; type: cell-based; conditions: hepg2, 18 h
Summary of the method: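 HepG2 seeded 5x10^4 cells/well in MEM/10% FBS, transfected (Fugene HD) with pSG5hPXR, pSG5-RXR, pCMV-β-galactosidase and PXRE luciferase reporter. At 24 h post-transfection, treated 18 h with compounds at 10 µM; rifaximin and solomonsterol A (10 µM) as reference agonists. Lysate luciferase read, normalised to β-galactosidase activity.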

HepG2 [5] = assay: Downregulation of PXR mRNA expression in rifaximin-treated human HepG2 cells at 50 uM after 18 hrs by real time-PCR analysis; type: functional, cell-based
Summary of the method: (§1)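 HepG2 seeded 5x10^5 cells/well, grown to about 70% confluence, serum-starved 24 h, then treated 18 h with rifaximin 10 µM alone or with compound at 50 µM. PXR and CYP3A4 mRNA by real-time PCR in triplicate (40 cycles), normalised to GAPDH, 2^-ΔΔCt relative to untreated cells; mean of two experiments.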

[6] = biological target: T1, Nuclear receptor subfamily 1 group I member 2; assay: Antagonist activity at PXR in human HepG2 cells assessed as inhibition of rifaximin-induced CYP3A4 mRNA expression at 50 uM after 18 hrs by real time-PCR analysis; type: cell-based; conditions: hepg2, 18 h; summary of the method: as §1
[7] = biological target: T1, Nuclear receptor subfamily 1 group I member 2; assay: Antagonist activity at human PXR transfected in human HepG2 cells co-transfected with pSG5-RXR/pCMV-beta-galactosidase/p(CYP3A4)-TK-Luc assessed as inhibition of rifaximin-induced transactivation after 18 hrs by luciferase reporter gene assay; type: cell-based; conditions: for inhibition (INH): human, hepg2, 18 h
Summary of the method: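 PXR/RXR/β-gal/PXRE-luciferase-transfected HepG2 cells, 24 h post-transfection, co-treated 18 h with 10 µM rifaximin and compound at 10, 25 and 50 µM. β-galactosidase-normalised luciferase signal used to fit concentration-response curves for IC50.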

[8] = biological target: T1, Nuclear receptor subfamily 1 group I member 2; assay: Antagonist activity at PXR (unknown origin) transfected in human HepG2 cells assessed as inhibition of rifampicin-induced reporter gene transcription; type: cell-based

Compound | inhibition (INH) [2] | Activity [4] | other results
CCCn1c(-c2ccc(O)c(O)c2)c(C)c2cc(O)ccc21 | Active | – | Activity (HepG2 [1]): Toxic
O=c1oc2cc(O)ccc2c2oc3cc(O)ccc3c12 [COUMESTROL] | – | – | IC50 [3]: 12 µM
Cc1c(-c2ccc(OS(=O)(=O)[O-])c(OS(=O)(=O)[O-])c2)[nH]c2ccc(OS(=O)(=O)[O-])cc12.[Na+].[Na+].[Na+] | Not Active | Not Active | –
Cc1c(-c2ccc(O)c(O)c2)[nH]c2ccc(OCCO)cc12 | Active | Not Active | –
Cc1c(-c2ccc(O)c(O)c2)[nH]c2ccc(OCCCO)cc12 | Active | Not Active | Activity (HepG2 [5]): Active; inhibition (INH) [6]: Active; IC50 [7]: 14 µM; inhibition (INH) [7]: Dose-dependent effect
Cc1c(-c2ccc(O)cc2)[nH]c2ccc(OCCCO)cc12 | Active | Not Active | –
Cc1c(-c2ccc(O)c(O)c2)[nH]c2ccc(O)cc12 | Active | Not Active | Activity (HepG2 [5]): Active; inhibition (INH) [6]: Active; IC50 [7]: 11 µM; inhibition (INH) [7]: Dose-dependent effect
Cc1c(-c2ccc(O)cc2)[nH]c2ccc(O)cc12 | Active | Not Active | –
CO[C@H]1/C=C/O[C@@]2(C)Oc3c(C)c(O)c4c(O)c(c5c(nc6cc(C)ccn65)c4c3C2=O)NC(=O)/C(C)=C\C=C\[C@H](C)[C@H](O)[C@@H](C)[C@@H](O)[C@@H](C)[C@H](OC(C)=O)[C@@H]1C [RIFAXIMIN] | – | Active | –
C[C@H](CCCOS(=O)(=O)[O-])[C@H]1CC[C@H]2[C@@H]3CC[C@H]4C[C@H](OS(=O)(=O)[O-])[C@@H](OS(=O)(=O)[O-])C[C@]4(C)[C@H]3CC[C@]12C.[Na+].[Na+].[Na+] [SOLOMONSTEROL A] | – | Active | –
Cc1ccc(SC(=O)c2c(C)noc2-c2cc(C)on2)cc1 | – | – | IC50 [8]: 0.85 µM
Cc1c(-c2ccc(OS(=O)(=O)[O-])c(OS(=O)(=O)[O-])c2)[nH]c2ccc(OCCCOS(=O)(=O)[O-])cc12.[Na+].[Na+].[Na+] | Not Active | Not Active | –
Cc1c(-c2ccc(O)c(O)c2)n(C)c2ccc(O)cc12 | Active | – | Activity (HepG2 [1]): Toxic
Cc1c(-c2ccc(O)c(O)c2)n(Cc2ccccc2)c2ccc(O)cc12 | Active | – | Activity (HepG2 [1]): Toxic
Cc1c(-c2ccc(OS(=O)(=O)[O-])cc2)[nH]c2ccc(OCCOS(=O)(=O)[O-])cc12.[Na+].[Na+] | Not Active | Not Active | –
COc1ccc2[nH]c(-c3ccc(OC)c(OC)c3)c(C)c2c1 | Active | – | Activity (HepG2 [1]): Non-toxic
Cc1c(-c2ccc(OS(=O)(=O)[O-])cc2)[nH]c2ccc(OS(=O)(=O)[O-])cc12.[Na+].[Na+] | Not Active | Not Active | –
Cc1c(-c2ccc(O)cc2)[nH]c2ccc(OCCO)cc12 | Active | Not Active | –
COc1ccc2c(c1)c(C)c(-c1ccc(OC)c(OC)c1)n2C | Active | – | Activity (HepG2 [1]): Toxic
Cc1c(-c2ccc(OS(=O)(=O)[O-])cc2)[nH]c2ccc(OCCCOS(=O)(=O)[O-])cc12.[Na+].[Na+] | Not Active | Not Active | –
